The source made the active and inactive calls. No cut-off for these calls is given here.
Columns and labels:
Format in all cases: cell-based
Tubulin (Homo sapiens) [1] = target: T1, Tubulin (Homo sapiens) (UniProt P68371+Q9H4B7+P0DPH7+P68366+Q13509+Q71U36+P04350+Q3ZCM7+P07437+P68363+Q9BQE3+Q6PEY2+Q13885+Q9BVA1+Q9BUF5); assay: Induction of microtubule aggregation in human KB7D cells assessed as polymerized fraction at 0.1 uM measured after 16 hrs by SDS-PAGE analysis (reference value: 34%)
Procedure, shortened: (§1)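 KB-Vin or KB-7D cells treated 16 h, then lysed 5 min at 37 °C in the dark in hypotonic buffer (1% NP-40, 1 mmol/L MgCl2, 2 mmol/L EGTA, 50 mmol/L Tris-HCl pH 6.8, protease inhibitors). Spun 13000 rpm, 10 min, room temperature. Soluble supernatant and resuspended polymerized pellet run on SDS-PAGE.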

Tubulin (Homo sapiens) [2] = target: T1, Tubulin (Homo sapiens); assay: Induction of microtubule aggregation in human KB-VIN cells assessed as polymerized fraction at 1 uM measured after 16 hrs by SDS-PAGE analysis (reference value: 34%); procedure, shortened: as §1
Tubulin (Homo sapiens) [3] = target: T1, Tubulin (Homo sapiens); assay: Induction of microtubule aggregation in human KB7D cells assessed as polymerized fraction at 0.01 uM measured after 16 hrs by SDS-PAGE analysis (reference value: 34%); procedure, shortened: as §1
Tubulin (Homo sapiens) [4] = target: T1, Tubulin (Homo sapiens); assay: Induction of microtubule aggregation in human KB-VIN cells at 1 uM measured after 24 hrs by DAPI staining based deconvolution fluorescence microscopic analysis
Procedure, shortened: (§2)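 Cells on glass coverslips treated 24 h, fixed in 4% paraformaldehyde for 15 min, and permeabilized with 0.5% Triton X-100. Blocked in PBS/2% BSA, stained with anti-beta-tubulin (1:250) and Alexa 488 anti-mouse (1:250), and mounted with DAPI. Imaged by wide-field deconvolution microscopy.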

Tubulin (Homo sapiens) [5] = target: T1, Tubulin (Homo sapiens); assay: Induction of microtubule aggregation in human KB-VIN cells assessed as polymerized fraction at 0.01 uM measured after 16 hrs by SDS-PAGE analysis (reference value: 34%); procedure, shortened: as §1
Tubulin (Homo sapiens) [6] = target: T1, Tubulin (Homo sapiens); assay: Induction of microtubule aggregation in human KB7D cells assessed as polymerized fraction at 1 uM measured after 16 hrs by SDS-PAGE analysis (reference value: 34%); procedure, shortened: as §1
Tubulin (Homo sapiens) [7] = target: T1, Tubulin (Homo sapiens); assay: Induction of microtubule aggregation in human KB7D cells at 1 uM measured after 24 hrs by DAPI staining based deconvolution fluorescence microscopic analysis; procedure, shortened: as §2
Tubulin (Homo sapiens) [8] = target: T1, Tubulin (Homo sapiens); assay: Induction of microtubule aggregation in human KB-VIN cells assessed as polymerized fraction at 0.1 uM measured after 16 hrs by SDS-PAGE analysis (reference value: 34%); procedure, shortened: as §1

- Activity (Tubulin (Homo sapiens) [1]): 59.7%
- Activity (Tubulin (Homo sapiens) [2]): 46.1%
- Activity (Tubulin (Homo sapiens) [3]): 45.9%
- Activity (Tubulin (Homo sapiens) [4]): Active
- Activity (Tubulin (Homo sapiens) [5]): 41.1%
- Activity (Tubulin (Homo sapiens) [6]): 61.5%
- Activity (Tubulin (Homo sapiens) [7]): Active
- Activity (Tubulin (Homo sapiens) [8]): 45.9%
Structure (SMILES): CC(=O)O[C@H]1C(=O)[C@@]2(C)[C@H]([C@H](OC(=O)c3ccccc3)[C@]3(O)C[C@H](OC(=O)[C@H](O)[C@@H](NC(=O)c4ccccc4)c4ccccc4)C(C)=C1C3(C)C)[C@]1(OC(C)=O)CO[C@@H]1C[C@@H]2O

Source: ChEMBL document CHEMBL4680226, “Design, synthesis, and evaluation of N-phenyl-4-(2-phenylsulfonamido)-benzamides as microtubule-targeting agents in drug-resistant cancer cells, displaying HDAC inhibitory response” (Eur J Med Chem, 2020)
